Assay results published in article PMC5377441 (International Journal for Parasitology: Drugs and Drug …, 2017).
Read-outs that look alike come from different tables or passages of the source. Marks after values point to notes of the source that are not given here. Blank lines part the entries; values can stand above or below the compound they belong to.

Experiments:
H. polygyrus [1] = experiment: In vitro drug uptake and elimination by H. polygyrus; type: in vitro ADME, Heligmosomoides polygyrus
adult H. polygyrus = experiment: In vitro drug activity against adult H. polygyrus, phenotypic readout; type: cell-based, Heligmosomoides polygyrus; conditions: 200 μM, 72 h
How it was run: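 Adult H. polygyrus were dissected from NMRI mice from ten days post-infection onward. Four worms per drug were incubated in 2 ml at 200 μM for 72 h, with DMSO-matched worms as controls. Motility, transparency and morphology were scored from 3 (normal) to 0 (highly impaired or dead). Runs were done in duplicate and repeated once.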

T. muris [2] = experiment: In vitro drug uptake and elimination by T. muris; type: in vitro ADME, Trichuris muris; conditions: 24 h
H. polygyrus [3] = experiment: Uptake of albendazole and its metabolites by H. polygyrus in vivo; set-up: species or system Heligmosomoides polygyrus in NMRI mice; conditions: for albendazole in worms: oral 100 mg/kg, average
How it was run: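 Female NMRI mice were infected by oral gavage with 80 H. polygyrus L3. Groups received 100 mg/kg albendazole, albendazole after 50 mg/kg ABT given 16 h earlier, or albendazole sulfoxide, orally or intraperitoneally. Four mice per time point were killed at 2, 5 or 8 h (intraperitoneal groups at 2 h only). Worms were recovered, and drug was quantified by HPLC-UV/vis and reported per ten worms.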

[4] = type: in vivo, NMRI mice; conditions: for albendazole in small intestinal mucosa / albendazole in stomach content: intraperitoneal 100 mg/kg, 2 h
T. muris [5] = experiment: Drug uptake by T. muris in vivo; set-up: species or system Trichuris muris in C57BL/10 mice; conditions: in vivo
adult T. muris = conditions: incubation at >600 μM, 72 h; ref Keiser et al., 2012; cited from earlier work
H. polygyrus [6] = conditions: oral 100 mg/kg, ref Unpublished data, 100 mg/kg, cited from earlier work
T. muris [7] = conditions: oral 300 mg/kg; ref Keiser et al., 2013; cited from earlier work
[8] = type: in vivo, C57BL/10 mice
hookworm infections = conditions: single oral dosage; ref Keiser and Utzinger, 2008; cited from earlier work
trichuriasis = conditions: ref Keiser and Utzinger, 2008; cited from earlier work

albendazole sulfoxide detected in worms (H. polygyrus [1]; incubation 5 to 100 μM, 24 h, range or mean over the concentrations): 15 nmol/10 worms | albendazole sulfone detected in worms (H. polygyrus [1]; incubation 5 to 100 μM, 24 h, range, mean or maximum over the concentrations): 33 nmol/10 worms | ABZSO2 in worms (H. polygyrus [1]; incubation at 5 μM, 24 h): 33 ± 10 nmol/10 worms | ABZSO in medium (H. polygyrus [1]; incubation at 5 μM, 24 h): 0.2 ± 0.1 µM | ABZSO in worms (H. polygyrus [1]; incubation at 5 μM, 24 h): 19 ± 10 nmol/10 worms | ABZSO2 in worms (H. polygyrus [1]; incubation at 10 μM, 24 h): 51 ± 23 nmol/10 worms | ABZSO in medium (H. polygyrus [1]; incubation at 10 μM, 24 h): 0.2 ± 0.1 µM | ABZSO in worms (H. polygyrus [1]; incubation at 10 μM, 24 h): 19 ± 3 nmol/10 worms | ABZSO2 in worms (H. polygyrus [1]; incubation at 25 μM, 24 h): 23 ± 8 nmol/10 worms | ABZSO in medium (H. polygyrus [1]; incubation at 25 μM, 24 h): 0.4 ± 0.0 µM | ABZSO in worms (H. polygyrus [1]; incubation at 25 μM, 24 h): 13 ± 11 nmol/10 worms | ABZSO2 in worms (H. polygyrus [1]; incubation at 50 μM, 24 h): 30 ± 20 nmol/10 worms | ABZSO in medium (H. polygyrus [1]; incubation at 50 μM, 24 h): 0.3 ± 0.0 µM | ABZSO in worms (H. polygyrus [1]; incubation at 50 μM, 24 h): 9 ± 5 nmol/10 worms | ABZSO2 in worms (H. polygyrus [1]; incubation at 75 μM, 24 h): 31 ± 8 nmol/10 worms | ABZSO in medium (H. polygyrus [1]; incubation at 75 μM, 24 h): 0.3 ± 0.0 µM | ABZSO in worms (H. polygyrus [1]; incubation at 75 μM, 24 h): 16 ± 11 nmol/10 worms | ABZSO2 in worms (H. polygyrus [1]; incubation at 100 μM, 24 h): 33 ± 21 nmol/10 worms | ABZSO in medium (H. polygyrus [1]; incubation at 100 μM, 24 h): 0.2 ± 0.0 µM | ABZSO in worms (H. polygyrus [1]; incubation at 100 μM, 24 h): 16 ± 8 nmol/10 worms | albendazole in the parasite and the culture medium (T. muris [2]; incubation 5-100 μM): neither detected | albendazole sulfoxide in the parasite and the culture medium (T. muris [2]; incubation 5-100 μM): neither detected | ABZSO2 in worms (T. muris [2]; incubation at 5 μM): 122 ± 45 nmol/10 worms | ABZSO2 in worms (T. muris [2]; incubation at 10 μM): 185 ± 55 nmol/10 worms | ABZSO2 in worms (T. muris [2]; incubation at 25 μM): 421 ± 171 nmol/10 worms | ABZSO2 in worms (T. muris [2]; incubation at 50 μM): 780 ± 258 nmol/10 worms | ABZSO2 in worms (T. muris [2]; incubation at 75 μM): 1127 ± 451 nmol/10 worms | ABZSO2 in worms (T. muris [2]; incubation at 100 μM): 1348 ± 447 nmol/10 worms
SMILES: CCCS(=O)(=O)c1ccc2nc(NC(=O)OC)[nH]c2c1 [Albendazole sulfone, albendazole sulfone]
Drug effect (reduction of parasite viability) (adult H. polygyrus): 40% [200 μM] | Drug effect (reduction of parasite viability) (adult H. polygyrus; listed as albendazole sulfone): 40%

SMILES: CCC[S+]([O-])c1ccc2[nH]c(NC(=O)OC)nc2c1 (centres unmarked) [Albendazole sulfoxide, albendazole sulfoxide]
albendazole in the culture medium (H. polygyrus [1]; incubation 5 to 100 μM, 24 h): Neither albendazole nor albendazole sulfone could be quantified | albendazole sulfone in the culture medium (H. polygyrus [1]; incubation 5 to 100 μM, 24 h): Neither albendazole nor albendazole sulfone could be quantified | Drug effect (reduction of parasite viability) (adult H. polygyrus): 60% [200 μM] | Drug effect (reduction of parasite viability) (adult H. polygyrus; listed as albendazole sulfoxide): 60% | albendazole in worms (H. polygyrus [3]): No albendazole was detected | albendazole in small intestinal mucosa [4]: no albendazole was detected | albendazole in stomach content [4]: no albendazole was detected | albendazole sulfoxide in plasma, compared to the albendazole treatment ([4]; oral 100 mg/kg, 5 h): 5.2 fold | albendazole sulfoxide in the mucosa of the small intestine ([4]; oral 100 mg/kg, 5 h): 137 µmol/g | albendazole sulfoxide in the mucosa of the small intestine ([4]; oral 100 mg/kg, other time points (2 and 8 h)): below 27 μmol/g

drug quantity in worms, maximum (T. muris [5]): up to 31 nmol per ten T. muris | albendazole sulfone in the culture medium (H. polygyrus [1]; incubation 5 to 100 μM, 24 h): could not be quantified | ABZ in worms (H. polygyrus [1]; incubation at 5 μM, 24 h): 13 ± 6 nmol/10 worms | ABZ in worms (H. polygyrus [1]; incubation at 10 μM, 24 h): 16 ± 5 nmol/10 worms | ABZ in worms (H. polygyrus [1]; incubation at 25 μM, 24 h): 5 ± 8 nmol/10 worms | ABZ in worms (H. polygyrus [1]; incubation at 50 μM, 24 h): 28 ± 4 nmol/10 worms | albendazole in worms, plateau (H. polygyrus [1]; incubation at 50 μM, longer than 8 h): 29 nmol/10 worms | ABZ in worms (H. polygyrus [1]; incubation at 75 μM, 24 h): 55 ± 49 nmol/10 worms | ABZ in worms (H. polygyrus [1]; incubation at 100 μM, 24 h): 10 ± 21 nmol/10 worms | albendazole sulfone in the culture medium (T. muris [2]; incubation 5 to 100 μM): not detected | ABZ in worms (T. muris [2]; incubation at 5 μM): 94 ± 44 nmol/10 worms | ABZ in worms (T. muris [2]; incubation at 10 μM): 176 ± 83 nmol/10 worms | ABZ in worms (T. muris [2]; incubation at 25 μM): 263 ± 173 nmol/10 worms | ABZ in worms (T. muris [2]; incubation at 50 μM): 551 ± 528 nmol/10 worms | ABZ in worms (T. muris [2]; incubation at 75 μM): 598 ± 336 nmol/10 worms | ABZ in worms (T. muris [2]; incubation at 100 μM): 641 ± 467 nmol/10 worms | albendazole quantity in worms, maximum (H. polygyrus [3]; in vivo, 100 mg/kg): up to 10 nmol per ten H. polygyrus | albendazole in worms (H. polygyrus [3]): 6.2 nmol/10 worms | albendazole in stomach content ([8]; intraperitoneal 100 mg/kg, 2 h): 139 µmol/g | albendazole in the mucosa of the large intestine ([8]; intraperitoneal 100 mg/kg, 2 h): 8 µmol/g | albendazole in small intestine content ([8]; oral 100 mg/kg, 5 and 8 h): around 5 μmol/g | albendazole in large intestinal content ([8]; oral 100 mg/kg, 2 h): 208 µmol/g | albendazole in small intestine content ([8]; oral 100 mg/kg, 2 h): 394 µmol/g | albendazole in the mucosa of the small intestine ([8]; oral 100 mg/kg, 2 h): 5 µmol/g | albendazole in large intestinal content ([8]; oral 100 mg/kg, 5 h): 57 µmol/g | albendazole in large intestinal content ([8]; oral 100 mg/kg, 8 h): 16 µmol/g | albendazole in stomach content ([8]; oral 100 mg/kg, average between 2 and 8 h): 114 µmol/g | albendazole in small intestinal mucosa [4]: not found | albendazole in stomach content [4]: 2217 µmol/g | albendazole in the mucosa ([4]; oral 100 mg/kg, 8 h): 13 µmol/g | albendazole in large intestine content ([4]; oral 100 mg/kg, end of the decrease over time (2-8 h)): 99 µmol/g | albendazole in large intestine content ([4]; oral 100 mg/kg, start of the decrease over time (2-8 h)): 462 µmol/g
SMILES: CCCSc1ccc2nc(NC(=O)OC)[nH]c2c1 [Albendazole, albendazole]
Drug effect (reduction of parasite viability) (adult H. polygyrus): 50% [200 μM] | Drug effect (reduction of parasite viability) (adult H. polygyrus; listed as albendazole): 50% | Drug effect (adult T. muris): <50% ^b | Worm burden reduction (H. polygyrus [6]): 100% [100 mg/kg] ^a | Worm burden reduction (H. polygyrus [6]; listed as albendazole): 100% | Worm burden reduction (T. muris [7]): 42% [300 mg/kg] ^c | cure rate (hookworm infections): 72% | cure rate (trichuriasis): below 36%
